Measured values from ChEMBL document CHEMBL3739286, “Betulinic acid derived hydroxamates and betulin derived carbamates are interesting scaffolds for the synthesis of novel cytotoxic compounds” (Eur J Med Chem, 2015).

Columns and labels:
HeLa = assay: Cytotoxicity against human HeLa cells after 96 hrs by SRB assay; assay type: functional, cell-based
In short: (§1)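 Photometric sulforhodamine B read-out of antiproliferative effect after 96 h of continuous treatment; EC₅₀ values in µM, averaged from three independent experiments each run in triplicate; the assay cut-off is EC₅₀ > 30 µM. Human tumour lines are tested alongside nonmalignant mouse NIH 3T3 fibroblasts.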

MCF7 = assay: Cytotoxicity against human MCF7 cells after 96 hrs by SRB assay; assay type: functional, cell-based; conditions: Homo sapiens, MCF7, 96 h; read-out: EC50; in short: as §1
HT-29 = assay: Cytotoxicity against human HT-29 cells after 96 hrs by SRB assay; assay type: functional, cell-based; conditions: HT-29, 96 h; in short: as §1
A2780 = assay: Cytotoxicity against human A2780 cells after 96 hrs by SRB assay; assay type: functional, cell-based; conditions: Homo sapiens, A2780, 96 h; read-out: EC50; in short: as §1
[1] = Cytotoxicity against human 518A2 cells after 96 hrs by SRB assay; assay type: functional, cell-based; conditions: Homo sapiens, 518A2, 96 h; read-out: EC50; in short: as §1
[2] = Cytotoxicity against mouse NIH/3T3 cells after 96 hrs by SRB assay; assay type: cell-based, NIH3T3; conditions: Mus musculus, NIH3T3, 96 h; read-out: EC50; in short: as §1
A549 = assay: Cytotoxicity against human A549 cells after 96 hrs by SRB assay; assay type: functional, cell-based; conditions: Homo sapiens, A549, 96 h; read-out: EC50; in short: as §1

SMILES | EC50 (HeLa) | EC50 (MCF7) | EC50 (HT-29) | EC50 (A2780) | EC50 [1] | EC50 [2] | EC50 (A549)
C=C(C)[C@@H]1CC[C@]2(C(=O)NCc3ccccc3)CC[C@]3(C)[C@H](CC[C@@H]4[C@@]5(C)CCC(=O)C(C)(C)[C@@H]5CC[C@]43C)[C@@H]12 | > 30 µM | > 30 µM | > 30 µM | 7.4 µM | > 30 µM | > 30 µM | > 30 µM
C=C(C)[C@@H]1CC[C@]2(COC(=O)NCCC)CC[C@]3(C)[C@H](CC[C@@H]4[C@@]5(C)CC[C@H](OC(C)=O)C(C)(C)[C@@H]5CC[C@]43C)[C@@H]12 | > 30 µM | > 30 µM | > 30 µM | > 30 µM | > 30 µM | > 30 µM | > 30 µM
C=C(C)[C@@H]1CC[C@]2(COC(=O)NCCCC)CC[C@]3(C)[C@H](CC[C@@H]4[C@@]5(C)CCC(=O)C(C)(C)[C@@H]5CC[C@]43C)[C@@H]12 | > 30 µM | > 30 µM | > 30 µM | > 30 µM | > 30 µM | > 30 µM | > 30 µM
C=C(C)[C@@H]1CC[C@]2(COC(=O)NCCC)CC[C@]3(C)[C@H](CC[C@@H]4[C@@]5(C)CC[C@H](OC(=O)NCCC)C(C)(C)[C@@H]5CC[C@]43C)[C@@H]12 | > 30 µM | > 30 µM | > 30 µM | 19.4 µM | > 30 µM | > 30 µM | > 30 µM
C=C(C)[C@@H]1CC[C@]2(COC(=O)Nc3ccccc3)CC[C@]3(C)[C@H](CC[C@@H]4[C@@]5(C)CCC(=O)C(C)(C)[C@@H]5CC[C@]43C)[C@@H]12 | > 30 µM | > 30 µM | > 30 µM | > 30 µM | > 30 µM | > 30 µM | > 30 µM
C=C(C)[C@@H]1CC[C@]2(COC(=O)NCC)CC[C@]3(C)[C@H](CC[C@@H]4[C@@]5(C)CC[C@H](O)C(C)(C)[C@@H]5CC[C@]43C)[C@@H]12 | > 30 µM | 12.1 µM | > 30 µM | 4.6 µM | 12.5 µM | 8.8 µM | 12 µM
C=C(C)[C@@H]1CC[C@]2(COC(=O)NCCC)CC[C@]3(C)[C@H](CC[C@@H]4[C@@]5(C)CC[C@H](O)C(C)(C)[C@@H]5CC[C@]43C)[C@@H]12 | 9.4 µM | 15.5 µM | 16.3 µM | 10.6 µM | 15.9 µM | 7.3 µM | 14.2 µM
C=C(C)[C@@H]1CC[C@]2(COC(=O)NCCCC)CC[C@]3(C)[C@H](CC[C@@H]4[C@@]5(C)CC[C@H](OC(C)=O)C(C)(C)[C@@H]5CC[C@]43C)[C@@H]12 | > 30 µM | > 30 µM | > 30 µM | > 30 µM | > 30 µM | > 30 µM | > 30 µM
C=C(C)[C@@H]1CC[C@]2(COC(=O)NCCCCCC)CC[C@]3(C)[C@H](CC[C@@H]4[C@@]5(C)CCC(=O)C(C)(C)[C@@H]5CC[C@]43C)[C@@H]12 | > 30 µM | > 30 µM | > 30 µM | > 30 µM | > 30 µM | > 30 µM | > 30 µM
C=C(C)[C@@H]1CC[C@]2(C(N)=O)CC[C@]3(C)[C@H](CC[C@@H]4[C@@]5(C)CCC(=O)C(C)(C)[C@@H]5CC[C@]43C)[C@@H]12 | 22.9 µM | 10.3 µM | 17.9 µM | 15.6 µM | 21.5 µM | 17.7 µM | 14.7 µM
C=C(C)[C@@H]1CC[C@]2(C(N)=O)CC[C@]3(C)[C@H](CC[C@@H]4[C@@]5(C)CC[C@H](O)C(C)(C)[C@@H]5CC[C@]43C)[C@@H]12 | 11.2 µM | 10.7 µM | 10.2 µM | 15.7 µM | 9.9 µM | 10.7 µM | 8.2 µM
C=C(C)[C@@H]1CC[C@]2(C(=O)NCc3ccccc3)CC[C@]3(C)[C@H](CC[C@@H]4[C@@]5(C)CC[C@H](OC(C)=O)C(C)(C)[C@@H]5CC[C@]43C)[C@@H]12 | 16.9 µM | > 30 µM | > 30 µM | 6.2 µM | 6.2 µM | > 30 µM | 10.3 µM
C=C(C)[C@@H]1CC[C@]2(C(N)=O)CC[C@]3(C)[C@H](CC[C@@H]4[C@@]5(C)CC[C@H](OC(C)=O)C(C)(C)[C@@H]5CC[C@]43C)[C@@H]12 | 12 µM | 11.1 µM | 11.5 µM | 5.7 µM | 13.4 µM | 20 µM | 12.4 µM
C=C(C)[C@@H]1CC[C@]2(COC(=O)NCC)CC[C@]3(C)[C@H](CC[C@@H]4[C@@]5(C)CC[C@H](OC(C)=O)C(C)(C)[C@@H]5CC[C@]43C)[C@@H]12 | 17 µM | 20.4 µM | > 30 µM | 11.1 µM | 10.2 µM | > 30 µM | 14.1 µM
C=C(C)[C@@H]1CC[C@]2(COC(=O)Nc3ccccc3)CC[C@]3(C)[C@H](CC[C@@H]4[C@@]5(C)CC[C@H](OC(C)=O)C(C)(C)[C@@H]5CC[C@]43C)[C@@H]12 | > 30 µM | > 30 µM | > 30 µM | > 30 µM | > 30 µM | > 30 µM | > 30 µM
C=C(C)[C@@H]1CC[C@]2(COC(=O)NCCCC)CC[C@]3(C)[C@H](CC[C@@H]4[C@@]5(C)CC[C@H](O)C(C)(C)[C@@H]5CC[C@]43C)[C@@H]12 | 10.1 µM | 12.5 µM | 7.5 µM | 7 µM | 8 µM | 5.7 µM | 8.6 µM
C=C(C)[C@@H]1CC[C@]2(COC(=O)NCCCC)CC[C@]3(C)[C@H](CC[C@@H]4[C@@]5(C)CC[C@H](OC(=O)NCCCC)C(C)(C)[C@@H]5CC[C@]43C)[C@@H]12 | > 30 µM | > 30 µM | > 30 µM | > 30 µM | > 30 µM | > 30 µM | > 30 µM
